Measured values taken from ChEMBL document CHEMBL1129241, “Immunosuppressive cyclolignans” (J Med Chem, 1996).
Converted amounts (≈) assume the structure as drawn.

How the values were obtained:
[1] = Compound was tested for Cytotoxic activity by lymphocyte viability assay.; conditions: Mus musculus
Outline: (§1)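 Balb/c mouse splenocytes alone, added to wells holding dried test compound (eight dilutions, 10 to 3.33 × 10^-6 mg/mL, applied in EtOH and evaporated); culture-medium wells serve as nonspecific control. Incubated 96 h at 37 °C, 5% CO2, then MTT added; formazan dissolved in 2-propanol and absorbance read at 570 nm.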

[2] = Non cytotoxic IM activity index which is the ratio of IC50 of LcV to IC50 of MLR; format: functional
Mus musculus [3] = organism: Mus musculus; assay: (§2) Compound was tested for Immunosuppression activity by mixed lymphocyte reaction (MLR) in murine splenocytes of mice; format: functional
Outline: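 Two-way MLR: Balb/c and C57Bl/6 splenocytes combined in wells holding dried compound (eight dilutions, 10 to 3.33 × 10^-6 mg/mL, applied in EtOH and evaporated; duplicates). Incubated 96 h at 37 °C, 5% CO2, then pulsed 15 h with [3H]thymidine. Incorporated label counted after glass-fibre filtration. Proliferation expressed as percent of control; IC50 interpolated.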

Mus musculus [4] = organism: Mus musculus; assay: as §2; format: functional, organism-based
Outline: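 Two-way mixed lymphocyte reaction using splenocytes from Balb/c and C57Bl/6 mice, combined in equal volumes. Compounds were dissolved in absolute EtOH and tested at eight dilutions from 10 to 3.33 × 10^-6 mg/mL, in duplicate, with the solvent dried onto the wells. Cultures ran 96 h at 37 °C in 5% CO2, then were pulsed 15 h with [3H]thymidine. Incorporation was counted by scintillation; IC50 was interpolated from % proliferation relative to control.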

[5] = Compound was tested for Cytotoxic activity by lymphocyte viability assay; conditions: Mus musculus; outline: as §1

Row | Structure (SMILES) | IC50 [1] [µg/mL] | Selectivity index [2] | IC50 (Mus musculus [3]) [µg/mL] | IC50 (Mus musculus [4]) [µg/mL] | IC50 [5] [µg/mL]
1 | COc1cc([C@@H]2c3cc4c(cc3C3=NOC[C@H]3[C@@H]2C(=O)O)OCO4)cc(OC)c1OC | 30 (≈ 70.2 µM) | >3333 | < 0.009 |  | 
2 | COC(=O)[C@@H]1[C@H](c2cc(OC)c(OC)c(OC)c2)c2cc3c(cc2C2=NN(c4ccc(C)cc4)C[C@H]21)OCO3 | > 26 | >31 | 0.848 (≈ 1.6 µM) |  | 
3 | COc1cc(C2c3cc4c(cc3[C@@H](OC(C)=O)C3COC(=O)C23)OCO4)cc(OC)c1OC(C)=O (some centres not stated) | 22.8 (≈ 47.1 µM) | 50 |  | 0.453 (≈ 0.935 µM) | 
4 | COC(=O)[C@@H]1[C@H](c2cc(OC)c(OC)c(OC)c2)c2cc3c(cc2C(=O)[C@H]1CO)OCO3 | > 25 | >18 | 1.41 (≈ 3.17 µM) |  | 
5 | COc1cc(C2C3=C(COC3=O)Cc3cc4c(cc32)OCO4)cc(OC)c1OC (configuration not stated) | 27.5 (≈ 69.4 µM) | >3333 |  | 0.00825 (≈ 0.0208 µM) | 
6 | COc1cc([C@@H]2c3cc4c(cc3C3=NN(c5ccccc5)C[C@H]3[C@@H]2COC(C)=O)OCO4)cc(OC)c1OC | > 100 | >11 | 9.29 (≈ 17.5 µM) |  | 
7 | COc1cc([C@@H]2c3cc4c(cc3C(=O)[C@H]3COC(=O)[C@H]23)OCO4)cc(OC)c1O | > 25 | >2 | 11.8 (≈ 29.6 µM) |  | 
8 | COc1cc([C@@H]2c3cc4c(c(O)c3C[C@H]3COC(=O)[C@@H]32)OCO4)cc(OC)c1O | 12.8 (≈ 32 µM) | >2586 | < 0.00495 |  | 
9 | COc1cc(C2c3cc4c(cc3CC3COC(=O)C32)OCO4)cc(OC)c1OC(C)=O (configuration not stated) | 15.8 (≈ 37.1 µM) | 220 |  | 0.0718 (≈ 0.168 µM) | 
10 | COC(=O)[C@@H]1[C@H](c2cc(OC)c(OC)c(OC)c2)c2cc3c(cc2C2=NN(C(C)=O)C[C@H]21)OCO3 | > 100 | >13 | 7.68 (≈ 15.9 µM) |  | 
11 | COc1cc([C@@H]2c3cc4c(cc3C[C@H]3COC(=O)[C@@H]32)OCO4)cc(OC)c1O [4'-DEMETHYLDEOXYPODOPHYLLOTOXIN] | 11.5 (≈ 29.9 µM) | 4097 | 0.00281 (≈ 0.00731 µM) |  | 
12 | COc1cc([C@@H]2c3cc4c(c(O)c3C[C@H]3COC(=O)[C@@H]32)OCO4)cc(OC)c1OC [BETA-PELTATIN A] | 19.7 (≈ 47.5 µM) | >2085 | < 0.00945 |  | 
13 | COc1cc([C@@H]2c3cc4c(cc3[C@@H](O)[C@H]3COC(=O)[C@H]23)OCO4)cc(OC)c1OC [EPIPODOPHYLLOTOXIN] | > 65 | >284 | 0.229 (≈ 0.553 µM) |  | 
14 | COc1cc([C@@H]2c3cc4c(cc3[C@H](O)[C@H]3COC(=O)[C@H]23)OCO4)cc(OC)c1OC [PODOFILOX] |  | >2190 |  | < 0.128 | 280 (≈ 676 µM)
